A selection: hits, their analogues and other compounds. The true share with any hit is near 3%.
XiGFP reactiv = activators of X-chromosome reactivation in mouse fibroblasts. XiGFP mouse fibroblasts, % GFP-positive cells imaging, 3 d; cells co-treated with 5-aza-dC sensitizer; scaled so ellipticine positive control = 100%. activation, % at 7.58 µM. 0.055% of 360,000 active;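 active = mean normalized replicate activation at least 10% and every replicate at or above 10%; inconclusive = only one of the two criteria met; inactive = mean below 10% and not all replicates reach 10%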;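 note: 0% = median of on-plate neutral control wells and 100% = ellipticine 6 µM median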
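System: XiGFP fibroblasts, SV40-immortalized. Medium: DMEM plus 5-aza-dC sensitizer. Doses: single point. Timing: 3 d treatment, 15 min room-temperature fixation. Control set: ellipticine 6 µM.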
esBAF inh = inhibitors of esBAF chromatin remodeling in mouse ES cells; reporter increase, % at 12.5 µM; Bmi1-luciferase knock-in reporter, 24 h; 100% = twice the neutral-well signal; AID 602393; 2% of 350,000 active; in the data active = activation above about 40%; inconclusive = no clear call, values can overlap the other calls;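 note: 0% = median of the plate's neutral control wells and 100% = double that signal; a rise in the Bmi1 reporter signal indicates esBAF inhibition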
Wnt act = activates Wnt/beta-catenin signaling in a reporter cell assay | activation, % at 9.35 µM | 1.2% of 300,000 active | AID 743398 | activator, plate reader; in the data active = activation above about 30%, passing the limit was not always enough; inconclusive = no clear call, values can overlap the other calls;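 note: 0% = neutral control wells and 100% = positive control wells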
CASP6 VEID inh = caspase-6 (human) enzyme inhibition; AID 686996; purified caspase-6, Z-VEID-R110 cleavage fluorescence; P55212; 0.53% of 350,000 active; inhibition, % at 12.5 µM;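 active = mean inhibition across replicates at least about 35%, with every replicate also reaching that limit, limit read from the data; inconclusive = only one of the two criteria met; inactive = neither criterion met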;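 note: 0% = median of neutral control wells and 100% = no fluorescence left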
MITF act = MITF TRPM1 promoter activation in melanoma cells | SK-MEL-5 TRPM1-promoter luciferase, 24 h; % of positive control, neutral wells = 0 | activation, % at 12.5 µM | 0.75% of 300,000 active | AID 588334;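 active = mean activation of at least 80% with every replicate also reaching 80%; inconclusive = mean reaches 80% but some replicate falls short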;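 note: 0% = neutral control wells and 100% = parthenolide positive control wells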
NSD2 HMT inh = inhibitors of human histone methyltransferase NSD2; O96028; NSD2 peptide methylation, AlphaScreen, 120 min; inhibition, % at 12.5 µM; 0.54% of 310,000 active; in the data active = inhibition above about 50%
Target sequence (O96028 whole entry, looked up): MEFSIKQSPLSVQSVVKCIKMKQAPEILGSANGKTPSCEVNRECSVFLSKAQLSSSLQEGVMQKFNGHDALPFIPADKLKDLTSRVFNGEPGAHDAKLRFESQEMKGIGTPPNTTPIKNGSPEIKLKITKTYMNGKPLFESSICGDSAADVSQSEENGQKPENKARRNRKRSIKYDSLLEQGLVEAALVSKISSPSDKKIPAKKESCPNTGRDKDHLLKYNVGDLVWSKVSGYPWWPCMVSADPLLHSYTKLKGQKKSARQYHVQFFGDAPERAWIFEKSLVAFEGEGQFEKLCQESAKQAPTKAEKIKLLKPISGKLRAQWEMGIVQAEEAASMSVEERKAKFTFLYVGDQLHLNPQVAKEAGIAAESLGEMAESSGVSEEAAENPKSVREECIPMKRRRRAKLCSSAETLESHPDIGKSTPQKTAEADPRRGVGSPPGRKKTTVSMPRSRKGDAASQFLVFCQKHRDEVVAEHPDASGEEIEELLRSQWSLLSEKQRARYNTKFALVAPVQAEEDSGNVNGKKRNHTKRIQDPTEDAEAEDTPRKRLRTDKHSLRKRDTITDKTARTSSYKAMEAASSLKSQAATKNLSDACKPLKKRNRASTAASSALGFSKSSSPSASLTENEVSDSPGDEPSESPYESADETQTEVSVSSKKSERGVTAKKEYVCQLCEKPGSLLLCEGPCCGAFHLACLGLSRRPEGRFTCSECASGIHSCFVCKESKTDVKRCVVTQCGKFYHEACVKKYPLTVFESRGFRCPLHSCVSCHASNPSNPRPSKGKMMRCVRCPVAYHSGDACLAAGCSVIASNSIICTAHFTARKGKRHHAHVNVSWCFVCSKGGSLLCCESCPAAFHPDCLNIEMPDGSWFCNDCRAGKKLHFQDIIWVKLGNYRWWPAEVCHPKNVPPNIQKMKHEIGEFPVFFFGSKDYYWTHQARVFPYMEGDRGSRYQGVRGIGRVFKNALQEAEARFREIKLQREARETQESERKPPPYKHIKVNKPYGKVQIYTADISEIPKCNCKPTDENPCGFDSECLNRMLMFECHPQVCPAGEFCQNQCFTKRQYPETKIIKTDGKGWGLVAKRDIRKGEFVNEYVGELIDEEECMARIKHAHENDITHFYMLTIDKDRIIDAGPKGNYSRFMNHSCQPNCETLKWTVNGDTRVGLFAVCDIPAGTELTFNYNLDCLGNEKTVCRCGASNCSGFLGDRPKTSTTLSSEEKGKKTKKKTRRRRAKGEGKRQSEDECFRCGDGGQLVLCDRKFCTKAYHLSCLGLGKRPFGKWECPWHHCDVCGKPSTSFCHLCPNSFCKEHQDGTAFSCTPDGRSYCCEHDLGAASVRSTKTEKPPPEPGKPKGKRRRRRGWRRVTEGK
An asterisk follows results filed as active.

What do the screens show for `CC(C)CC#Cc1ccc2c(c1)O[C@H](CN(C)C(=O)c1cccc(F)c1)[C@@H](C)CN([C@H](C)CO)S2(=O)=O`?
XiGFP reactiv: 0; esBAF inh: 0; CASP6 VEID inh: 5

How did O=C(NCCc1cccs1)c1cccs1 do in these assays?
XiGFP reactiv: 1; esBAF inh: 61*; Wnt act: 11; CASP6 VEID inh: 2; MITF act: inconclusive; NSD2 HMT inh: -1

Results for Fc1ccccc1-c1ccc(/C=N/Nc2nc3ccccc3[nH]2)o1 ?
XiGFP reactiv: 0; Wnt act: 53*; CASP6 VEID inh: 2; MITF act: 13; NSD2 HMT inh: -11

How did Cc1ccc(-c2ccc([C@H]3[C@@H](CO)N4C(=O)CN(C(=O)c5ccc(F)cc5)C[C@H]34)cc2)cc1 do in these assays?
XiGFP reactiv: 0

Results for Cc1csc(NC(=O)c2ccc(Br)s2)n1 ?
XiGFP reactiv: 0; esBAF inh: 57*; Wnt act: 23; CASP6 VEID inh: -1; MITF act: 22; NSD2 HMT inh: 4

How did O=[N+]([O-])c1ccc(N2N=C(c3ccccc3)CC2c2ccccc2O)cc1 (configuration not stated) do in these assays?
XiGFP reactiv: 32*; Wnt act: -1; CASP6 VEID inh: -2; MITF act: -3; NSD2 HMT inh: -7

What do the screens show for `N#Cc1ccccc1NC(=O)CSC1=Nc2ccccc2C2CC=NN12` (configuration not stated)?
XiGFP reactiv: 0; esBAF inh: 3; Wnt act: 47*; CASP6 VEID inh: 2; MITF act: -18; NSD2 HMT inh: -8

Results for O=C(CSc1ccc(-c2nc3ccccc3[nH]2)cn1)Nc1ccc(S(=O)(=O)N2CCCC2)cc1 ?
XiGFP reactiv: 0; Wnt act: 41*; MITF act: 13; NSD2 HMT inh: -1

What do the screens show for `CCCNC(=O)N1CC2(CN(C(=O)COC)C2)c2c(n(C)c3cc(OC)ccc23)[C@H]1CO`?
XiGFP reactiv: 0; CASP6 VEID inh: 5

What do the screens show for `Cc1cc(Cl)n2ncc(-c3ccccc3)c2n1`?
XiGFP reactiv: 0; esBAF inh: 48*; Wnt act: -3; CASP6 VEID inh: -1; NSD2 HMT inh: -4

Results for CC(C)NC(=O)N[C@@H]1C=C[C@H](CC(=O)NCCN2CCCC2)O[C@@H]1CO ?
XiGFP reactiv: 0; esBAF inh: 0; CASP6 VEID inh: 0

What do the screens show for `O=C(/C=C\c1ccco1)Oc1cccc2cccnc12`?
XiGFP reactiv: 0; Wnt act: 40*; CASP6 VEID inh: 60*; MITF act: -12; NSD2 HMT inh: 2

Results for COc1cccc(Nc2nc(CC(C)=O)ns2)c1 ?
MITF act: 14; NSD2 HMT inh: -2

Results for CCCc1ccc(OCc2ccc(C(=O)N3CCN(c4ccccn4)CC3)o2)c(OC)c1 ?
esBAF inh: 45*; CASP6 VEID inh: 4; MITF act: 16; NSD2 HMT inh: 7

What do the screens show for `COc1cn(-c2ccccc2)nc1C(=O)NCc1ccc(C)cc1`?
XiGFP reactiv: 0; esBAF inh: 1; Wnt act: 2; CASP6 VEID inh: 3; MITF act: 5; NSD2 HMT inh: 2

What do the screens show for `O=C(NC1CCCCC1)N1CC(=O)N2[C@H](C1)[C@@H](c1ccc(-c3cccc(F)c3)cc1)[C@@H]2CO`?
XiGFP reactiv: 0; CASP6 VEID inh: -1

What do the screens show for `O=C(NCc1ccco1)c1sc2ccccc2c1Cl`?
esBAF inh: 49*; MITF act: 48; NSD2 HMT inh: 1

What do the screens show for `Cc1ccc(C(=O)/C=C\C(=O)c2ccc(C)cc2)cc1`?
XiGFP reactiv: 0; Wnt act: 1; CASP6 VEID inh: -4; MITF act: 3; NSD2 HMT inh: 3

What do the screens show for `CCc1ccc(N(C(=O)CNC(=O)c2ccco2)C(C(=O)NCC2CCCO2)c2ccccc2)cc1` (configuration not stated)?
XiGFP reactiv: 0; Wnt act: 1; CASP6 VEID inh: 1; MITF act: 0; NSD2 HMT inh: 0

How did COc1ccc(NC(=O)N(C)C[C@@H]2Oc3ccc(NS(=O)(=O)c4ccc(Cl)cc4)cc3C(=O)N([C@H](C)CO)C[C@H]2C)cc1 do in these assays?
XiGFP reactiv: -1; esBAF inh: 7; CASP6 VEID inh: 1

What do the screens show for `CC(C)(C)c1csc(NC(=O)c2ccncc2)n1`?
XiGFP reactiv: 0; Wnt act: 1; CASP6 VEID inh: -2; MITF act: -8; NSD2 HMT inh: -5

Results for CC(=O)c1cccc(NC(=S)NC(=O)c2ccc(Br)cc2)c1 ?
MITF act: 58; NSD2 HMT inh: 2

How did CCS(=O)(=O)Nc1ccc2c(c1)C(=O)N(C)[C@H]1CC[C@@H](CC(=O)NCCCN3CCOCC3)O[C@H]1CO2 do in these assays?
XiGFP reactiv: 0; esBAF inh: 9; CASP6 VEID inh: -5

What do the screens show for `CCOC(=O)c1ccc(Nc2cnc3ccccc3n2)cc1`?
XiGFP reactiv: 0; Wnt act: 34*; CASP6 VEID inh: -1; MITF act: inconclusive; NSD2 HMT inh: -2

How did CCC(C)(C)C(=O)Nc1nnc(CCc2ccccc2)s1 do in these assays?
XiGFP reactiv: 0; esBAF inh: 62*; Wnt act: 15; CASP6 VEID inh: -2; MITF act: 61; NSD2 HMT inh: 6

How did Cc1nc(N2CCN(Cc3ccccc3)CC2)nc2c1C(=O)CC(c1ccco1)C2 (configuration not stated) do in these assays?
MITF act: -10; NSD2 HMT inh: 1

How did O=C(COc1ccccc1Cl)Nc1ccc2c(c1)OCCO2 do in these assays?
esBAF inh: 49*; MITF act: 54; NSD2 HMT inh: 0

How did O=C1CC(c2ccc(O)c(O)c2)Oc2c1ccc(O)c2O (configuration not stated) do in these assays?
esBAF inh: 3; Wnt act: 0; CASP6 VEID inh: 75*; MITF act: 3

How did O=C(Nc1ccccc1)Nc1cccc2nsnc12 do in these assays?
XiGFP reactiv: 0; Wnt act: 40*; CASP6 VEID inh: 4; MITF act: 35; NSD2 HMT inh: -24

How did CCOc1cccc(-c2cnc3cccnn23)c1 do in these assays?
XiGFP reactiv: 0; esBAF inh: 61*; Wnt act: 3; CASP6 VEID inh: 0; NSD2 HMT inh: -10

How did C[C@@H]1CC=CC[C@@H](c2cccc(Cl)c2)NC(=O)[C@H](C)N(C)C(=O)c2ccccc2O1 (mixture of isomers) do in these assays?
XiGFP reactiv: 0

What do the screens show for `Cc1ccnc(N2C(=O)c3cccc4c([N+](=O)[O-])ccc(c34)C2=O)c1`?
esBAF inh: -1; Wnt act: 27; CASP6 VEID inh: 3; MITF act: -11
